In publication PMC10247892 (Biomedicine & Pharmacotherapy, 2023):
Where two headings read alike, the source gives them in different places.

Assays:
[1] = tested on: HCoV-229E; test: Antiviral activity against HCoV-229E in MRC-5 cells; assay type: cell-based, human coronavirus 229E; conditions: for IC50: read-out: IC50 ± SD
Method in brief: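 MRC-5 cells were seeded at 20,000/well in duplicate per drug and condition and grown to 80 % confluency. Virus was adsorbed at MOI 0.1 PFU/cell in FBS-free DMEM for 1 h at 37 °C, then removed. Serial dilutions of test compound in 1 % FBS DMEM were added for 24 h, at doses below MTT-determined cytotoxicity. Cells were fixed with PFA, saponin-permeabilised and stained with anti-N antibody, Alexa 488 secondary and DAPI, then imaged by widefield fluorescence. Infection was normalised to the untreated infected control (100 %). IC50 came from a nonlinear dose-effect fit. Three replicate experiments.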

[2] = tested on: MRC-5 cells; test: Cytotoxicity assay; assay type: cell-based; conditions: read-out: CC50 ± SD, MTT, 24 h
[3] = tested on: Vero E6 cells; conditions: uninfected Vero E6 cells, 3 days
[4] = Cytotoxicity assay; assay type: cell-based; conditions: human, MRC-5 cells
[5] = tested on: SARS-CoV-2 Spike pseudovirus; assay type: cell-based
[6] = tested on: SARS-CoV-2; assay type: cell-based; conditions: Vero E6 cells
[7] = tested on: SARS-CoV-2; test: TEM of Vero E6 cells infected with SARS-CoV-2; assay type: cell-based; conditions: infected Vero E6, highest concentration (HβCD 20 mM), 48 hpi
Method in brief: (§1)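 Mock- or virus-infected Vero E6 monolayers were kept without or with two concentrations of test compound (0.16 mM or 20 mM for the cyclodextrin shown). At 48 h they were fixed with 4 % PFA plus 1 % glutaraldehyde in PBS for 2 h at RT. Samples were pelleted, post-fixed on ice in osmium tetroxide/potassium ferrocyanide, acetone-dehydrated and epoxy-embedded. At least 100 cells per condition were examined by TEM.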

[8] = tested on: Vero E6 cells; test: TEM of mock-infected Vero E6 cells; assay type: cell-based; conditions: Vero E6, lower or only dose (HβCD 0.16 mM, phytol 50 µM), 48 h
Method in brief: as §1

[9] = Human coronavirus 229E, MRC5, 24 h
[10] = HCoV229E, MRC-5 cells, MOI 0.1, 24 h

Compound	Inhibition of HCoV-229E infection (in words) ([1]; MRC-5 cells)	First cytotoxic conc. [3]	CC50 at 24 h [4]	also measured
CCC(C)n1ncn(-c2ccc(N3CCN(c4ccc(OCC5COC(Cn6cncn6)(c6ccc(Cl)cc6Cl)O5)cc4)CC3)cc2)c1=O (stereo not drawn) [Itraconazole]	inhibit 229E virus	–	–	–
NCC(CC(=O)O)c1ccc(Cl)cc1 (stereo not drawn) [Baclogen]	did not have an inhibitory effect	–	–	CC50 [2]: > 1000 µM
CO[C@H]1C[C@@H]2CC[C@@H](C)[C@@](O)(O2)C(=O)C(=O)N2CCCC[C@H]2C(=O)O[C@H]([C@H](C)C[C@@H]2CC[C@@H](OCCO)[C@H](OC)C2)CC(=O)[C@H](C)/C=C(\C)[C@@H](O)[C@@H](OC)C(=O)[C@H](C)C[C@H](C)/C=C/C=C/C=C/1C [Everolimus]	inhibit 229E virus	–	–	–
O=C1c2c(O)cc(O)cc2OC(c2ccc(O)c(O)c2)C1O (stereo not drawn) [Taxifolin]	inhibit 229E virus	–	–	–
Nc1ccc(C(=O)NCC(=O)O)cc1 [Aminohipurric]	–	–	–	CC50 [2]: < 10000 µM
CO[C@H]1C[C@@H]2CC[C@@H](C)[C@@](O)(O2)C(=O)C(=O)N2CCCC[C@H]2C(=O)O[C@H]([C@H](C)C[C@@H]2CC[C@@H](O)[C@H](OC)C2)CC(=O)[C@H](C)/C=C(\C)[C@@H](O)[C@@H](OC)C(=O)[C@H](C)C[C@H](C)/C=C/C=C/C=C/1C [Sirolimus]	inhibit 229E virus	–	–	–
CCc1c(-c2ccccc2)c(-c2ccccc2)nn1-c1ccccc1-c1cccc(OCC(=O)O)c1 [BMS309403]	inhibited 229E but their CC50 was close to the IC50	–	–	–
CCCCCCCCCCC(C)(C)C(=O)Nc1c(OC)cc(OC)cc1OC [CI976]	–	100 µM	–	CC50 [2]: 50.7 µM
C[C@H]1O[C@@H](O[C@H]2[C@@H](O)C[C@H](O[C@H]3[C@@H](O)C[C@H](O[C@H]4CC[C@@]5(C)[C@H](CC[C@@H]6[C@@H]5C[C@@H](O)[C@]5(C)[C@@H](C7=CC(=O)OC7)CC[C@]65O)C4)O[C@@H]3C)O[C@@H]2C)C[C@H](O)[C@@H]1O [Digoxin]	inhibit 229E virus	–	–	–
CC(C)[C@@H]1NC(=O)[C@H](C)OC(=O)[C@@H](C(C)C)NC(=O)[C@@H](C(C)C)OC(=O)[C@H](C(C)C)NC(=O)[C@H](C)OC(=O)[C@@H](C(C)C)NC(=O)[C@@H](C(C)C)OC(=O)[C@H](C(C)C)NC(=O)[C@H](C)OC(=O)[C@@H](C(C)C)NC(=O)[C@@H](C(C)C)OC1=O [Valinomycin]	–	0.32 µM	12.5 µM	IC50 [1, 9]: 2.5 ± 0.2 µM
OC[C@H]1O[C@@H]2O[C@H]3[C@H](O)[C@@H](O)[C@@H](O[C@H]4[C@H](O)[C@@H](O)[C@@H](O[C@H]5[C@H](O)[C@@H](O)[C@@H](O[C@H]6[C@H](O)[C@@H](O)[C@@H](O[C@H]7[C@H](O)[C@@H](O)[C@@H](O[C@H]8[C@H](O)[C@@H](O)[C@@H](O[C@H]1[C@H](O)[C@H]2O)O[C@@H]8CO)O[C@@H]7CO)O[C@@H]6CO)O[C@@H]5CO)O[C@@H]4CO)O[C@@H]3CO [β-CD, ß-Cyclodextrin]	–	–	–	Inhibition of SARS-CoV-2 pseudovirus entry (in words) [5]: most potent
C=C1CC[C@H]2C(=C)CC[C@H]3C(=C)C(=O)O[C@@H]3[C@@H]12 [Dehydrocostus lactone]	–	100 µM	39.1 µM	IC50 [1, 9]: 4.2 ± 1.8 µM
Gingenoside RB1	–	50 µM	–	CC50 [2]: > 1000 µM; IC50 [1, 10]: 48.3 ± 2.1 µM
C=C1CC/C=C(\C)CC[C@@H]2[C@@H]1CC2(C)C [(-)-Trans-Caryophyllene]	–	–	1840 µM	–
C=C(C)[C@H]1CC=C(C)CC1 [R-(+)-Limonene]	–	–	–	CC50 [2]: 1910 µM
Phytol	–	100 to 200 µM	–	CC50 [2]: 56.2 µM; IC50 [1, 10]: 18.6 ± 6.9 µM; Antiviral activity against SARS-CoV-2 (in words) [6]: had antiviral activity; Effect on infected cells by TEM (in words) [7]: clear signs of cytopathic effect; Alterations in mock-infected cells by TEM (in words) [8]: did not cause significant alterations
C=C1C2CCC(C2)C1(C)C (stereo not drawn) [Camphene]	–	–	72000 µM	–
CC1=C(C(=O)OC2CCCCC2)C(c2ccc([N+](=O)[O-])cc2)C2=C(CC(C)(C)CC2=O)N1 (stereo not drawn) [FLI 06]	–	4 to 6.25 µM	–	CC50 [2]: > 50 µM; IC50 [1, 10]: 0.4 ± 0.3 µM
COc1cc(-n2c(=S)[nH]c3ccccc3c2=O)c(Cl)cc1Cl [Mdivi-1]	–	20 µM	–	CC50 [2]: 95.4 µM; IC50 [1, 10]: 11.7 ± 0.7 µM

Compound	Inhibition of HCoV-229E infection (in words) ([1]; MRC-5 cells)	First cytotoxic conc. [3]	CC50 at 24 h [4]	also measured
CC1=CCC(=C(C)C)CC1 [Terpinolene]	–	10000 µM	69000 µM	IC50 [1, 9]: 8000 ± 2200 µM
CC1(C)CC[C@]2(C(=O)O)CC[C@]3(C)C(=CC[C@@H]4[C@@]5(C)CC[C@H](O)C(C)(C)[C@@H]5CC[C@]43C)[C@@H]2C1 [Oleanolic acid]	–	–	25200 µM	–
CC(=O)Oc1ccccc1C(=O)O [Aspirin]	–	–	1100 µM	IC50 [1, 9]: 1000 µM
C[C@H]1O[C@@H](O[C@H]2[C@@H](O)C[C@H](O[C@H]3[C@@H](O)C[C@H](O[C@H]4CC[C@@]5(C)[C@H](CC[C@@H]6[C@@H]5CC[C@]5(C)[C@@H](C7=CC(=O)OC7)CC[C@]65O)C4)O[C@@H]3C)O[C@@H]2C)C[C@H](O)[C@@H]1O [Digitoxin]	–	1.56 µM	0.0069 µM	–
CC1=CC[C@@H](C(C)(C)O)CC1 [Alpha-terpineol]	–	–	1060 µM	IC50 [1, 9]: 382 ± 107 µM
CC(=O)NS(=O)(=O)c1ccc(N)cc1 [Sulfacetamide]	–	–	> 1000 µM	–
O=c1c(O)c(-c2ccc(O)c(O)c2)oc2cc(O)cc(O)c12 [Quercetin]	inhibit 229E virus	–	–	–
CC(=O)Nc1nc(C)c(-c2ccc(Cl)c(S(=O)(=O)NCCO)c2)s1 [PIK93]	–	20 µM	–	CC50 [2]: > 50 µM; IC50 [1, 10]: 4.2 ± 1.4 µM
CC(=O)O[C@H]1C[C@H](O[C@H]2[C@@H](O)C[C@H](O[C@H]3[C@@H](O)C[C@H](O[C@H]4CC[C@@]5(C)[C@H](CC[C@@H]6[C@@H]5C[C@@H](O)[C@]5(C)[C@@H](C7=CC(=O)OC7)CC[C@]65O)C4)O[C@@H]3C)O[C@@H]2C)O[C@H](C)[C@H]1O[C@@H]1O[C@H](CO)[C@@H](O)[C@H](O)[C@H]1O [Lanatoside C]	inhibit 229E virus	–	–	–
COC[C@H]1OC(=O)c2coc3c2[C@@]1(C)C1=C(C3=O)[C@@H]2CCC(=O)[C@@]2(C)C[C@H]1OC(C)=O [Wortmannin]	–	25 µM	> 50 µM	IC50 [1, 9]: 21.6 ± 15.6 µM
N[C@@H](Cc1ccccc1)C(=O)O [L-Phenilalanine]	–	–	–	CC50 [2]: < 10000 µM
CC(C)C[C@H](NC(=O)[C@H](Cc1ccccc1)NC(=O)c1cnccn1)B(O)O [Bortezomib (PS-341), Bortezomib]	–	0.8 µM	> 0.1 µM	IC50 [1, 9]: 0.0006 ± 0.0003 µM
COc1cc([C@H]2Oc3cc([C@H]4Oc5cc(O)cc(O)c5C(=O)[C@@H]4O)ccc3O[C@@H]2CO)ccc1O [SilibininA, Silibinin A]	inhibit 229E virus	–	–	–
C[C@@H]1CC[C@H]2C(C)(C)[C@H]3C[C@@]12CC[C@@]3(C)O [alpha-cedrol]	inhibited 229E but their CC50 was close to the IC50	–	–	–
CCC(C)(C)C(=O)O[C@H]1C[C@@H](C)C=C2C=C[C@H](C)[C@H](CC[C@@H]3C[C@@H](O)CC(=O)O3)[C@H]21 [Simvastatin]	inhibit 229E virus	–	–	–
OCC(S)CS (stereo not drawn) [Dimercaprol]	inhibited 229E but their CC50 was close to the IC50	–	–	–
O=c1c(O)c(-c2cc(O)c(O)c(O)c2)oc2cc(O)cc(O)c12 [Myricetin]	–	–	434 µM	–
Oc1ccc(/C=C/c2cc(O)cc(O)c2)cc1 [Resveratrol]	inhibit 229E virus	–	–	–
CCC(CC)COC(=O)[C@H](C)N[P@](=O)(OC[C@H]1O[C@@](C#N)(c2ccc3c(N)ncnn23)[C@H](O)[C@@H]1O)Oc1ccccc1 [Remdesivir]	–	100 µM	–	–
